The source of these data is ChEMBL document CHEMBL1150130, “Activity-guided isolation of constituents of Renealmia nicolaioides with the potential to induce the phase II enzyme quinone reductase” (J Nat Prod, 2002).

A short description of test [1]: Cytotoxicity against mouse Hepa-1c1c7 cells. It counts as cell-based. Put shortly: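 Mouse Hepa 1c1c7 hepatoma cells were cultured and assessed in the same system as the QR induction assay. IC50 was taken as the concentration causing half-maximal inhibition of cell viability.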
For test [2], the system named is Plasmodium falciparum. In words: Antiplasmodial activity against Plasmodium falciparum D6. It counts as functional, organism-based.
A short description of test [3]: Chemopreventive index, ratio of IC50 for mouse Hepa-1c1c7 cells to drug level required to double specific NADPH:quinone reductase activity in mouse Hepa-1c1c7 cells. It counts as functional. Put shortly:
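Cultured mouse hepatoma Hepa 1c1c7 cells treated with extracts, fractions or pure isolates. QR induction was expressed as CD, the concentration that doubles QR specific activity. IC50 was the concentration giving half-maximal inhibition of cell viability in the same cells. Index computed as IC50/CD. Sulforaphane served as positive control.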

By IC50 is commonly meant the concentration at which inhibition is half-maximal. The low end stands for higher potency, the high end for lower potency.

Values after ≈ are worked out from the molar mass of the structure shown. Where only a bound is given, the exact number is not on record here.

In test [1], `COc1cc(O)c(C(=O)/C=C/c2ccccc2)c(OC)c1` [FLAVOKAWAIN B] showed an IC50 of 7.2 µg/mL (≈ 25.3 µM).

`CC(C)C1=CC[C@@]2(C)[C@H](O)CC[C@](C)(O)[C@@H]2C1` [OPLODIOL] had an IC50 in test [2] of less than 5 µg/mL.

In test [2], `C/C1=C\CC[C@](C)(O)/C=C/[C@H](C(C)C)CC1` displayed a 50% inhibitory concentration (IC50) of less than 5 µg/mL.

As for `C=C1CC[C@@H](C(C)C)/C=C/[C@@](C)(O)CC[C@@H]1O`, in test [2], the 50% inhibitory concentration (IC50) was less than 5 µg/mL.

Consider `C[S+]([O-])CCCCN=C=S` (stereo not drawn) [SULFORAPHANE], for which, in test [3], the Ratio came out at 23.8. The midpoint of inhibition in test [1], the IC50, lay at 2.07 µg/mL (≈ 11.7 µM).

As to `COc1cc(O)c2c(c1)O[C@H](c1ccccc1)CC2=O` (racemic) [PINOSTROBIN], the Ratio in test [3] was greater than 111. In addition, in test [1], the IC50 is greater than 100 µg/mL.
